# Laboratory results taken from ChEMBL document CHEMBL4390662, “Design, synthesis and biological evaluation of novel α-acyloxy carboxamides via Passerini reaction as caspase 3/7 activators” (Eur J Med Chem, 2019).
# Calls of active or inactive are those of the source. The calls are words filed in the database; no cut-off is given here.
# Tests used:
# [1] = Selectivity index, ratio of IC50 for human WI38 cells to IC50 for mouse NFS60 cells
# In short: (§1)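 SI calculated as IC50 on normal Wi-38 fibroblasts divided by IC50 on the cancer cell line. Both came from 72 h MTT assays.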
# WI-38 = experiment: Cytotoxicity against human WI38 cells assessed as cell growth inhibition incubated for 72 hrs by MTT assay; type: cell-based; conditions: for IC50: Homo sapiens, WI-38, 72 h; for EC100: human, wi-38, 72 h
# In short: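 Wi-38 fibroblasts grown in DMEM with 10% FBS and seeded at 5×10^3 per well. Attachment 24 h, then serial concentrations for 72 h at 37°C, 5% CO2. MTT stock (5 mg/mL) added for 3 h at 37°C, DMSO solubilization, absorbance at 570 nm. IC50 estimated.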
# HepG2 = experiment: Cytotoxicity against human HepG2 cells assessed as cell growth inhibition incubated for 72 hrs by MTT assay; type: functional, cell-based; conditions: HepG2, 72 h
# In short: (§2)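 Cells grown in RPMI-1640 with 10% FBS and seeded at 5×10^3 per well. After 24 h, serial concentrations given for 72 h at 37°C, 5% CO2. Then 5 mg/mL MTT stock added for 3 h, formazan dissolved in DMSO, A570 read. IC50 calculated from the curves.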
# NFS-60 = experiment: Cytotoxicity against mouse NFS60 cells assessed as cell growth inhibition incubated for 72 hrs by MTT assay; type: functional, cell-based; conditions: NFS-60, 72 h; in short: as §2
# [2] = Selectivity index, ratio of IC50 for human WI38 cells to IC50 for human MCF7 cells; type: toxicity; conditions: WI38 cells versus MCF7 cells, read-out: Ratio IC50; in short: as §1
# [3] = Selectivity index, ratio of IC50 for human WI38 cells to IC50 for human HepG2 cells; type: toxicity; conditions: WI38 cells versus HepG2 cells, read-out: Ratio IC50; in short: as §1
# MCF7 = experiment: Cytotoxicity against human MCF7 cells assessed as cell growth inhibition incubated for 72 hrs by MTT assay; type: functional, cell-based; conditions: MCF7, 72 h; in short: as §2
# Escherichia coli [4] = experiment: Antimicrobial activity against Escherichia coli ATCC 25922 incubated for 24 hrs by agar well diffusion assay; type: functional
# In short: (§3)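 Nutrient agar spread with 100 µL inoculum: bacteria at 1×10^8 CFU/mL, fungi at 1×10^6 CFU/mL. 10 mm wells loaded with 100 µL of compound in DMSO (final 1 mg/mL). Bacteria incubated 24 h at 37 °C, fungi 48 h at 28 °C. Inhibition zones measured in mm. Ciprofloxacin and fluconazole standards at 1 mg/mL, DMSO negative control.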
# Pseudomonas aeruginosa = experiment: Antimicrobial activity against Pseudomonas aeruginosa ATCC 27853 incubated for 24 hrs by agar well diffusion assay; type: functional; in short: as §3
# Enterococcus faecalis = experiment: Antimicrobial activity against Enterococcus faecalis ATCC 29212 incubated for 24 hrs by agar well diffusion assay; type: functional; in short: as §3
# Staphylococcus aureus [5] = experiment: Antimicrobial activity against Staphylococcus aureus ATCC 25923 incubated for 24 hrs by agar well diffusion assay; type: functional; in short: as §3
# Candida albicans [6] = experiment: Antimicrobial activity against Candida albicans ATCC 90028 incubated for 48 hrs by agar well diffusion assay; type: functional; in short: as §3
# Staphylococcus aureus [7] = experiment: Antimicrobial activity against Staphylococcus aureus ATCC 25923 incubated for 24 hrs by microdilution assay; type: functional
# In short: (§4)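 Two-fold serial dilutions of test solutions made in Mueller Hinton broth and inoculated. Incubated at 37°C for 24 h. MIC taken as the lowest concentration with no growth. Ciprofloxacin is the antibacterial reference, fluconazole the antifungal one, and DMSO the blank.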
# Escherichia coli [8] = experiment: Antimicrobial activity against Escherichia coli ATCC 25922 incubated for 24 hrs by microdilution assay; type: functional; in short: as §4
# Candida albicans [9] = experiment: Antimicrobial activity against Candida albicans ATCC 90028 incubated for 24 hrs by microdilution assay; type: functional; in short: as §4
Structure (SMILES),Ratio IC50 [1],IC50 (WI-38) [nM],EC100 (WI-38) [µM],IC50 (HepG2) [nM],IC50 (NFS-60) [nM],selectivity ratio [2],selectivity ratio [3],IC50 (MCF7) [nM],diameter of the inhibition zone (DIZ) (Escherichia coli [4]),diameter of the inhibition zone (DIZ) (Pseudomonas aeruginosa),diameter of the inhibition zone (DIZ) (Enterococcus faecalis),diameter of the inhibition zone (DIZ) (Staphylococcus aureus [5]),diameter of the inhibition zone (DIZ) (Candida albicans [6]),MIC (Staphylococcus aureus [7]),"MIC (Escherichia coli [8]; ATCC 25922, 24 h) [µM]",MIC (Candida albicans [9]),"MIC (Candida albicans [9]; ATCC 90028, 24 h) [µM]","MIC (Staphylococcus aureus [7]; ATCC 25923, 24 h) [µM]",MIC (Escherichia coli [8])
O=C(OC1(C(=O)Nc2ccc([N+](=O)[O-])cc2)C(=O)c2ccccc2C1=O)c1ccc(C(F)(F)F)cc1,4.057,1960,0.635,428,484,5,4.59,393,,,,,,,,,,,
CCOC(=O)c1ccccc1C(=O)OC1(C(=O)Nc2ccc([N+](=O)[O-])cc2)CCCCC1,0.79,386,0.122,517,488,0.869,0.746,444,,,,,,,,,,,
CCC(=O)OC1(C(=O)Nc2ccc([N+](=O)[O-])cc2)CCCCC1,6.968,44.6,0.0169,21.5,6.4,3.16,2.07,14.1,inactive,12 mm,inactive,inactive,inactive,,,,,,
O=COC1(C(=O)Nc2ccc([N+](=O)[O-])cc2)CCCCC1,1.369,46.3,0.0271,34.1,33.8,1.31,1.36,35.4,15 mm,18 mm,12 mm,inactive,inactive,inactive,3500,inactive,,,
OC(Cn1cncn1)(Cn1cncn1)c1ccc(F)cc1F [FLUCONAZOLE],,,,,,,,,,,,,29 mm,,,,1,,
O=C(OC1(C(=O)Nc2ccc([N+](=O)[O-])cc2)CCCCC1)c1ccc(C(F)(F)F)cc1,7.115,185,0.0398,29.1,26,6.83,6.36,27.1,inactive,inactive,inactive,inactive,inactive,,,,,,
O=C(OC1(C(=O)Nc2ccc([N+](=O)[O-])cc2)CCCCC1)c1ccc(Br)cc1,2.216,523,0.0095,284,236,2.21,1.84,237,,,,,,,,,,,
CC1(C)CC(=O)C=C(Nc2ccc([N+](=O)[O-])cc2)C1,0.494,319,0.157,667,645,0.534,0.478,597,,,,,,,,,,,
CC(=O)Oc1ccccc1C(=O)OC1(C(=O)Nc2ccc([N+](=O)[O-])cc2)CCCCC1,4.283,48.4,0.0355,17.7,11.3,2.86,2.73,16.9,16 mm,16 mm,inactive,inactive,inactive,inactive,2400,inactive,,,
Cc1ccccc1C(=O)OC1(C(=O)Nc2ccc([N+](=O)[O-])cc2)CCCCC1,,352,0.018,,,0.682,,516,,,,,,,,,,,
CCOC1(Nc2ccc([N+](=O)[O-])cc2)C(=O)c2ccccc2C1=O,1.69,47,0.0285,38.9,27.8,1.35,1.21,34.9,inactive,16 mm,13 mm,12 mm,inactive,,,inactive,,1570,inactive
O=C(OC1(C(=O)Nc2ccc([N+](=O)[O-])cc2)CCCCC1)c1ccccc1,0.322,246,0.148,734,766,0.272,0.335,903,,,,,,,,,,,
CC(=O)OC1(C(=O)Nc2ccc([N+](=O)[O-])cc2)CCCCC1,0.746,386,0.122,519,517,0.957,0.743,403,,,,,,,,,,,
O=C(CCC(=O)OC1(C(=O)Nc2ccc([N+](=O)[O-])cc2)CCCCC1)OC1(C(=O)Nc2ccc([N+](=O)[O-])cc2)CCCCC1,,203,0.02,,,,,,,,,,,,,,,,
O=C(OC1(C(=O)Nc2ccc([N+](=O)[O-])cc2)CCCCC1)c1ccccc1[N+](=O)[O-],1.84,34.6,0.0067,44,18.8,2.35,0.786,14.7,12 mm,14 mm,inactive,inactive,inactive,inactive,2480,inactive,,,
COC1(Nc2ccc([N+](=O)[O-])cc2)C(=O)c2ccccc2C1=O,1.637,53.7,0.043,36,32.8,2.11,1.49,25.4,14 mm,14 mm,inactive,inactive,inactive,inactive,3280,inactive,,,
O=C(OC1(C(=O)Nc2ccc([N+](=O)[O-])cc2)CCCCC1)c1ccc(Cl)cc1,34.466,355,0.1128,21.8,10.3,23.7,16.3,15,14 mm,16 mm,13 mm,inactive,inactive,inactive,1270,inactive,,,
O=C(/C=C/c1ccccc1)OC1(C(=O)Nc2ccc([N+](=O)[O-])cc2)CCCCC1,0.811,41,0.0197,52.9,50.5,0.711,0.774,57.6,inactive,inactive,inactive,inactive,inactive,,,,,,
O=C(O)c1cn(C2CC2)c2cc(N3CCNCC3)c(F)cc2c1=O [CIPROFLOXACIN],,,,,,,,,43 mm,40 mm,24 mm,26 mm,,,3,,,6,
O=C(OC1(C(=O)Nc2ccc([N+](=O)[O-])cc2)CCCCC1)c1ccccc1I,,396,0.0247,,,0.639,,619,,,,,,,,,,,
